# Source: ChEMBL document CHEMBL1122917, “Vinblastin-23-oyl amino acid derivatives: chemistry, physicochemical data, toxicity, and antitumor activities against P388 and L1210 leukemias” (J Med Chem, 1985)
# Tests used:
# Type in all cases: functional
# Mus musculus [1] = test: Percent increase in life span at dose 6 mg/kg/day in 10 mice implanted with P388 leukemia cell line
# In short: (§1)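 Female DBA2 mice inoculated iv on day 0 with 10^4 P388 cells; single iv treatment on day 1 with drug as sulfate salt in physiological saline. Survival followed; %ILS from all deaths and survivors as (T/C × 100) − 100, maximal MST 30 days; survivors counted on days 30 and 60. Most experiments confirmed three times.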
# Mus musculus [2] = test: Percent increase in life span at dose 9 mg/kg/day in 10 mice implanted with P388 leukemia cell line; in short: as §1
# Mus musculus [3] = test: Number of survivors on 60th day at dose 9 mg/kg/day in 10 mice implanted with P388 leukemia cell line
# Mus musculus [4] = test: Number of survivors of DBA2 mice on 30th day after inoculation with L1210 leukemia cell line intravenously at a dose of 7 mg/kg/day; 0/10; details: route intravenous
# Mus musculus [5] = test: Number of survivors on 60th day at dose 7 mg/kg/day in 10 mice implanted with P388 leukemia cell line; in short: as §1
# Mus musculus [6] = test: Percent increase in life span at dose 5 mg/kg/day in 10 mice implanted with P388 leukemia cell line; in short: as §1
# Mus musculus [7] = test: Number of survivors on 30th day at dose 6 mg/kg/day in 10 mice implanted with P388 leukemia cell line
# Mus musculus [8] = test: Number of survivors on 60th day at dose 3 mg/kg/day in 10 mice implanted with P388 leukemia cell line
# Mus musculus [9] = test: Number of survivors on 30th day at dose 8 mg/kg/day in 10 mice implanted with P388 leukemia cell line
# Mus musculus [10] = test: Percent increase in life span at dose 7 mg/kg/day in 10 mice implanted with P388 leukemia cell line; in short: as §1
# Mus musculus [11] = test: Percent increase in life span at dose 8 mg/kg/day in 10 mice implanted with P388 leukemia cell line; in short: as §1
# Mus musculus [12] = test: Percent increase in life span of DBA2 mice after inoculation with L1210 leukemia intravenously at a dose of 6 mg/kg per day; details: route intravenous
# In short: (§2)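 Female DBA2 mice inoculated iv on day 0 with 10^4 L1210 cells; drugs given iv as sulfate salts in physiological saline, mostly once on day 1. %ILS from all deaths and survivors as (T/C × 100) − 100; survivors scored on days 30 and 60.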
# Mus musculus [13] = test: Number of survivors on 60th day at dose 5 mg/kg/day in 10 mice implanted with P388 leukemia cell line
# Mus musculus [14] = test: Number of survivors on 30th day at dose 9 mg/kg/day in 10 mice implanted with P388 leukemia cell line
# Mus musculus [15] = test: Number of survivors on 60th day at dose 8 mg/kg/day in 10 mice implanted with P388 leukemia cell line; in short: as §1
# Mus musculus [16] = test: Percent increase in life span at dose 3 mg/kg/day in 10 mice implanted with P388 leukemia cell line; in short: as §1
# Mus musculus [17] = test: Number of survivors of DBA2 mice on 60th day after inoculation with L1210 leukemia cell line intravenously at a dose of 6 mg/kg/day; 0/10; details: route intravenous
# Mus musculus [18] = test: Number of survivors of DBA2 mice on 30th day after inoculation with L1210 leukemia cell line intravenously at a dose of 6 mg/kg/day; 0/10; details: route intravenous
# Mus musculus [19] = test: Number of survivors on 30th day at dose 3 mg/kg/day in 10 mice implanted with P388 leukemia cell line; 0/10
# Mus musculus [20] = test: Percent increase in life span of DBA2 mice after inoculation with L1210 leukemia intravenously at a dose of 7 mg/kg per day; details: route intravenous; in short: as §2
# Mus musculus [21] = test: Number of survivors of DBA2 mice on 60th day after inoculation with L1210 leukemia cell line intravenously at a dose of 7 mg/kg/day; 0/10; details: route intravenous
# Mus musculus [22] = test: Number of survivors on 30th day at dose 5 mg/kg/day in 10 mice implanted with P388 leukemia cell line
# Mus musculus [23] = test: Number of survivors on 60th day at dose 6 mg/kg/day in 10 mice implanted with P388 leukemia cell line
# Mus musculus [24] = test: Number of survivors on 30th day at dose 7 mg/kg/day in 10 mice implanted with P388 leukemia cell line
# Mus musculus [25] = test: Number of survivors of DBA2 mice on 30th day after inoculation with L1210 leukemia cell line intravenously at a dose of 50 mg/kg/day; 0/10; details: route intravenous
# Mus musculus [26] = test: Number of survivors on 60th day at dose 60 mg/kg/day in 10 mice implanted with P388 leukemia cell line; in short: as §1
# Mus musculus [27] = test: Percent increase in life span of DBA2 mice after inoculation with L1210 leukemia intravenously at a dose of 55 mg/kg per day; details: route intravenous; in short: as §2
# Mus musculus [28] = test: Number of survivors of DBA2 mice on 60th day after inoculation with L1210 leukemia cell line intravenously at a dose of 50 mg/kg/day; 0/10; details: route intravenous
# Mus musculus [29] = test: Percent increase in life span of DBA2 mice after inoculation with L1210 leukemia intravenously at a dose of 50 mg/kg per day; details: route intravenous; in short: as §2
# Mus musculus [30] = test: Percent increase in life span at dose 55 mg/kg/day in 10 mice implanted with P388 leukemia cell line; in short: as §1
# Mus musculus [31] = test: Number of survivors on 30th day at dose 70 mg/kg/day in 10 mice implanted with P388 leukemia cell line
# Mus musculus [32] = test: Number of survivors on 30th day at dose 50 mg/kg/day in 10 mice implanted with P388 leukemia cell line
# Mus musculus [33] = test: Percent increase in life span at dose 30 mg/kg/day in 10 mice implanted with P388 leukemia cell line; in short: as §1
# Mus musculus [34] = test: Number of survivors on 60th day at dose 50 mg/kg/day in 10 mice implanted with P388 leukemia cell line
# Mus musculus [35] = test: Number of survivors on 60th day at dose 55 mg/kg/day in 10 mice implanted with P388 leukemia cell line
# Mus musculus [36] = test: Number of survivors of DBA2 mice on 30th day after inoculation with L1210 leukemia cell line intravenously at a dose of 55 mg/kg/day; 0/10; details: route intravenous
# Mus musculus [37] = test: Percent increase in life span at dose 40 mg/kg/day in 10 mice implanted with P388 leukemia cell line; in short: as §1
# Mus musculus [38] = test: Number of survivors on 30th day at dose 30 mg/kg/day in 10 mice implanted with P388 leukemia cell line
# Mus musculus [39] = test: Number of survivors of DBA2 mice on 60th day after inoculation with L1210 leukemia cell line intravenously at a dose of 55 mg/kg/day; 0/10; details: route intravenous
# Mus musculus [40] = test: Number of survivors on 60th day at dose 30 mg/kg/day in 10 mice implanted with P388 leukemia cell line
# Mus musculus [41] = test: Number of survivors on 60th day at dose 70 mg/kg/day in 10 mice implanted with P388 leukemia cell line; in short: as §1
# Mus musculus [42] = test: Number of survivors on 30th day at dose 55 mg/kg/day in 10 mice implanted with P388 leukemia cell line
# Mus musculus [43] = test: Number of survivors on 60th day at dose 40 mg/kg/day in 10 mice implanted with P388 leukemia cell line
# Mus musculus [44] = test: Percent increase in life span at dose 50 mg/kg/day in 10 mice implanted with P388 leukemia cell line; in short: as §1
# Mus musculus [45] = test: Percent increase in life span at dose 60 mg/kg/day in 10 mice implanted with P388 leukemia cell line; in short: as §1
# Mus musculus [46] = test: Percent increase in life span at dose 70 mg/kg/day in 10 mice implanted with P388 leukemia cell line; in short: as §1
# Mus musculus [47] = test: Number of survivors on 30th day at dose 40 mg/kg/day in 10 mice implanted with P388 leukemia cell line
# Mus musculus [48] = test: Number of survivors on 30th day at dose 60 mg/kg/day in 10 mice implanted with P388 leukemia cell line
smiles,measurement,setting,value
CC[C@H](C)[C@H](NC(=O)[C@@]1(O)[C@H](O)[C@]2(CC)C=CCN3CC[C@@]4(c5cc([C@@]6(C(=O)OC)C[C@H]7C[N@](CCc8c6[nH]c6ccccc86)C[C@](O)(CC)C7)c(OC)cc5N(C)[C@@]14C)[C@@H]32)C(=O)OC,ILS at 6 mg/kg/day,Mus musculus [1],118%
same,ILS at 9 mg/kg/day,Mus musculus [2],48.3%
same,Survivors,Mus musculus [3],4
same,Survivors,Mus musculus [4],0
same,Survivors,Mus musculus [5],2
same,ILS at 5 mg/kg/day,Mus musculus [6],66.5%
same,Survivors,Mus musculus [7],3
same,Survivors,Mus musculus [8],0
same,Survivors,Mus musculus [9],3
same,ILS at 7 mg/kg/day,Mus musculus [10],164%
same,ILS at 8 mg/kg/day,Mus musculus [11],149%
same,ILS at 6 mg/kg/day,Mus musculus [12],65.7%
same,Survivors,Mus musculus [13],1
same,Survivors,Mus musculus [14],4
same,Survivors,Mus musculus [15],3
same,ILS at 3 mg/kg/day,Mus musculus [16],41.3%
same,Survivors,Mus musculus [17],0
same,Survivors,Mus musculus [18],0
same,Survivors,Mus musculus [19],0
same,ILS at 7 mg/kg/day,Mus musculus [20],64%
same,Survivors,Mus musculus [21],0
same,Survivors,Mus musculus [22],3
same,Survivors,Mus musculus [23],0
same,Survivors,Mus musculus [24],5
CC[C@]1(O)C[C@@H]2C[N@](CCc3c([nH]c4ccccc34)[C@@](C(=O)OC)(c3cc4c(cc3OC)N(C)[C@@]3(C)[C@@](O)(C(=O)N[C@@H](Cc5c[nH]c6ccccc56)C(=O)OC)[C@H](O)[C@]5(CC)C=CCN6CC[C@]43[C@@H]65)C2)C1,Survivors,Mus musculus [25],0
same,Survivors,Mus musculus [26],2
same,ILS at 55 mg/kg/day,Mus musculus [27],60.2%
same,Survivors,Mus musculus [28],0
same,ILS at 50 mg/kg/day,Mus musculus [29],47.4%
same,ILS at 55 mg/kg/day,Mus musculus [30],85.8%
same,Survivors,Mus musculus [31],5
same,Survivors,Mus musculus [32],1
same,ILS at 30 mg/kg/day,Mus musculus [33],33.9%
same,Survivors,Mus musculus [34],1
same,Survivors,Mus musculus [35],1
same,Survivors,Mus musculus [36],0
same,ILS at 40 mg/kg/day,Mus musculus [37],42.8%
same,Survivors,Mus musculus [38],0
same,Survivors,Mus musculus [39],0
same,Survivors,Mus musculus [40],0
same,Survivors,Mus musculus [41],3
same,Survivors,Mus musculus [42],2
same,Survivors,Mus musculus [43],0
same,ILS at 50 mg/kg/day,Mus musculus [44],110%
same,ILS at 60 mg/kg/day,Mus musculus [45],132%
same,ILS at 70 mg/kg/day,Mus musculus [46],145%
same,Survivors,Mus musculus [47],0
same,Survivors,Mus musculus [48],3
